This is an account of results in ChEMBL document CHEMBL1134377, “New synthesis of benzo-delta-carbolines, cryptolepines, and their salts: in vitro cytotoxic, antiplasmodial, and antitrypanosomal activities of delta-carbolines, benzo-delta-carbolines, and cryptolepines” (J Med Chem, 2001).

For experiment [1], the system named is Plasmodium falciparum. The experiment in a line: Antiplasmodial activity against chloroquine-resistant Plasmodium falciparum K1. The experiment is classed as functional, organism-based. The following applies: Plasmodium falciparum. In short, it runs like this: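 K1 strain kept in continuous culture on human erythrocytes. Asynchronous cultures (1% parasitemia, 1% final hematocrit) exposed to serial dilutions of drug (DMSO stocks; final DMSO ≤0.2%) for 24 h at 37 °C. 0.5 µCi [3H]hypoxanthine per well was then added for a further 24 h. Inhibition is incorporation versus untreated controls on the same plate. IC50 taken from concentration-response curves, mean ± SD of several independent experiments.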

Experiment [2] can be described thus: In vitro cell survival assay on cancer KB cell lines. The experiment is classed as functional, cell-based, Homo sapiens. In short, it runs like this:
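KB oral epidermoid carcinoma cells in MEM with 10% FCS, 25 000 cells/well; serial dilutions (DMSO or water) added at plating; 3 days at 37 °C, 5% CO2; viability by neutral red uptake 8-16 h, SDS lysis, absorbance 540 nm.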

Experiment [3] concerns Plasmodium falciparum. The experiment in a line: Selectivity index against Plasmodium falciparum. It counts as functional.
In the next experiment the test system is L6. Kind of experiment: In vitro cytotoxicity against L6 cells. The following applies: Rattus norvegicus, L6. The experiment is classed as functional, cell-based, Rattus norvegicus.
Experiment [4] has as its system Trypanosoma cruzi. Kind of experiment: Antitrypanosomal activity against Trypanosoma cruzi amastigotes. The settings on record: Trypanosoma cruzi. It counts as functional, organism-based.
For experiment [5], the system named is Trypanosoma cruzi. The experiment in a line: Antitrypanosomal activity against (Trypanosoma cruzi) trypomastigotes (concentration of compound tested on trypomastigote motility). The experiment is classed as functional, organism-based. The settings on record: Trypanosoma cruzi. In short, it runs like this: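 Tulahuen LacZ clone 4 trypomastigotes harvested from infected murine L6 muscle cell cultures; 2-fold drug dilutions from 200 to 1.5 µM, 48 h; motility scored by microscopy; value is concentration with no detectable motility effect, mean of 2 independent experiments.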

The test system of experiment [6] is Trypanosoma cruzi. The experiment in a line: Antitrypanosomal activity against Trypanosoma cruzi epimastigotes. The experiment is classed as functional, organism-based. The following applies: Trypanosoma cruzi.
In experiment [7] the test system is Trypanosoma cruzi. The experiment in a line: Index of selectivity was determined in Trypanosoma cruzi. The experiment is classed as functional. Summed up: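 Ratio of IC50 on L6 cells to IC50 on intracellular amastigote proliferation of T. cruzi.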
A short description of experiment [8]: In vitro cytotoxicity against L6 cells.

Each structure is given as a SMILES string. Where a name gives a salt, the structure may show the parent alone.

As usually defined, the IC50 is the concentration that gives 50% inhibition. A low value points to higher potency. Turning to `CC(C)c1c2nc3ccccc3c-2n(C)c2ccccc12`, the IC50 in the experiment with Plasmodium falciparum [1] came out at 2.2 µM; in experiment [2] (Homo sapiens, KB), 6.5 µM; in the experiment with L6, 23.8 µM. Also, the IS in the experiment with Plasmodium falciparum [3] stood at 10.6.
Take `Cc1c2nc3ccccc3c-2n(C)c2ccccc12`: the concentration for half-maximal inhibition (IC50) with Plasmodium falciparum [1] stood at 0.101 µM; in experiment [2] (Homo sapiens, KB), 0.53 µM; in the experiment on L6, 3.7 µM. The same molecule registered an IS in the experiment with Plasmodium falciparum [3] of 41.9.
For `CCc1c2nc3ccccc3c-2[nH]c2ccccc12`, the IC50 is 5.7 µM in the experiment with Trypanosoma cruzi [4]; 30.9 µM with Plasmodium falciparum [1]; 6.25 µM in the experiment on Trypanosoma cruzi [5]; 2.8 µM with Trypanosoma cruzi [6]; 40 µM in experiment [2] (Homo sapiens, KB); 21.5 µM in the experiment with L6. Further, the figures for the IS in the experiment with Trypanosoma cruzi [7] and with Plasmodium falciparum [3] were 3.8 and 0.7, respectively.
Turning to `CC(C)c1c2ccccc2[n+](C)c2c1[nH]c1ccccc12.O=S(=O)([O-])C(F)(F)F`, the IC50 was 3.3 µM with Trypanosoma cruzi [4]; 1.3 µM in the experiment on Plasmodium falciparum [1]; 12.5 µM in the experiment with Trypanosoma cruzi [5]; 0.73 µM in the experiment on Trypanosoma cruzi [6]; 6.4 µM in experiment [2] (kb); 15.1 µM with L6. The IS stood at 4.6 in the experiment with Trypanosoma cruzi [7] and 12.6 with Plasmodium falciparum [3].
Turning to `Cc1c2ccccc2[n+](C)c2c1[nH]c1ccccc12`, in [2] (Homo sapiens, KB), the IC50 came out at 0.42 µM.
Take `Cc1c2nc3ccccc3c-2[nH]c2ccccc12`: the IC50 in the experiment with Trypanosoma cruzi [4] came to 4.7 µM; with Plasmodium falciparum [1], 74.6 µM; in the experiment on Trypanosoma cruzi [5] it was 25 µM; in the experiment on Trypanosoma cruzi [6], 3.9 µM; in experiment [2] (Homo sapiens, KB), 40 µM; in the experiment on L6, 18.9 µM. Further, the IS in the experiment with Trypanosoma cruzi [7] worked out at 4; in the experiment with Plasmodium falciparum [3] it was 0.25.
Regarding `CCc1c2ccccc2[n+](C)c2c1[nH]c1ccccc12`, in experiment [2] (Homo sapiens, KB), the IC50 was 1.5 µM. In other words, the single-digit micromolar range.
`Cc1c2ccccc2[n+](C)c2c1[nH]c1ccccc12.O=S(=O)([O-])C(F)(F)F`: the IC50 with Trypanosoma cruzi [4] is 0.074 µM; with Plasmodium falciparum [1], 0.062 µM; with Trypanosoma cruzi [5], 12.5 µM; in the experiment on Trypanosoma cruzi [6], 0.3 µM; in experiment [2] (kb) it was 0.57 µM; with L6 it was 1.4 µM. The IS was found to be 18.9 in the experiment on Trypanosoma cruzi [7] and 22.5 with Plasmodium falciparum [3].
For `Clc1c2nc3ccccc3c-2[nH]c2ccccc12`, the IC50 in experiment [8] is 43.2 µM; with Trypanosoma cruzi [4] it was 6.7 µM; in the experiment with Plasmodium falciparum [1], 74.6 µM; in the experiment with Trypanosoma cruzi [5] it was 50 µM; with Trypanosoma cruzi [6], 6.3 µM. The IS in the experiment with Trypanosoma cruzi [7] was 6.4; in the experiment with Plasmodium falciparum [3], 1.7.
Consider `c1ccc(-c2c3nc4ccccc4c-3[nH]c3ccccc23)cc1`, for which the IC50 in experiment [2] (Homo sapiens, KB) was greater than 100 µM.
The same measure, in the same setting: the value for `CC(C)c1c2ccccc2[n+](C)c2c1[nH]c1ccccc12` was 9.25 µM.
In the case of `Cn1c2c3ccccc3nc-2c(-c2ccccc2)c2ccccc21`, the IC50 with Trypanosoma cruzi [4] was determined as 0.34 µM; in the experiment with Plasmodium falciparum [1] it was 1.1 µM; in the experiment on Trypanosoma cruzi [5] it was 1.5 µM; in the experiment with Trypanosoma cruzi [6] it was 0.23 µM; in experiment [2] (Homo sapiens, KB), 0.75 µM; with L6, 5.5 µM. Further, the IS is listed as 16.6 in the experiment on Trypanosoma cruzi [7] and 5.5 with Plasmodium falciparum [3].
As to `CC(C)c1c2nc3ccccc3c-2[nH]c2ccccc12`, the half-inhibitory concentration (IC50) in experiment [2] (Homo sapiens, KB) was found to be 57 µM.
For `CCc1c2nc3ccccc3c-2n(C)c2ccccc12`, the IC50 in the experiment with Trypanosoma cruzi [4] came out at 0.18 µM; in the experiment with Plasmodium falciparum [1], 1.1 µM; in the experiment with Trypanosoma cruzi [5], 6.25 µM; in the experiment on Trypanosoma cruzi [6], 3.2 µM; in experiment [2] (Homo sapiens, KB), 0.7 µM; with L6, 5.9 µM. Moreover, the IS came out at 33 with Trypanosoma cruzi [7] and 5.5 with Plasmodium falciparum [3].
As for `C[n+]1c2ccccc2cc2[n-]c3ccccc3c21` [CRYPTOLEPINE HYDROCHLORIDE], half-maximal inhibition in experiment [2] (kb) (IC50) required 1.75 µM.
`C[n+]1c2ccccc2cc2[n-]c3ccccc3c21` [CRYPTOLEPINE] came in with an IC50 in experiment [2] (Homo sapiens, KB) of 1.5 µM.
For `c1ccc2nc3c(cc2c1)[nH]c1ccccc13` [QUINDOLINE], the IC50 in the experiment on Trypanosoma cruzi [4] was 14.2 µM; in the experiment with Plasmodium falciparum [1] it was 36.2 µM; with Trypanosoma cruzi [5], 50 µM; with Trypanosoma cruzi [6] it was 8.7 µM; in experiment [2] (Homo sapiens, KB), 45 µM; in the experiment on L6 it was 48.6 µM. The IS was determined as 3.4 in the experiment on Trypanosoma cruzi [7] and 1.3 with Plasmodium falciparum [3].
